For 84 variants, yeast fitness results are on record in the RNAGym collection of RNA variant scans (doi:10.1126/science.aae0568).

The chains are these.
B1: tRNA (parent)
chain: GUUCCGUUGGCGUAAUGGUAACGCGUCUCCCUCCUAAGGAGAAGACUGCGGGUUCGAGUCCCGUACGGAACG

This sample holds only a part of the variants without activity. A value given as a limit tells only on which side of the number the result lay.

The variants in the series derive from B1. The series is described as follows: yeast fitness relative to wild type (ratio to wild type); higher = fitter; tRNA-Arg(CCU), competitive growth, 37 C, YPD. The method, boiled down: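 Variants of the tRNA-Arg(CCU) gene, chemically synthesised with a 3% per-site mutation rate at 69 sites, were placed at the native genomic locus in Saccharomyces cerevisiae. The pooled strains were competed in YPD at 37°C for 24 hours in six parallel replicates. Gene amplicons from the start population and from each end population were read by 100-nucleotide paired-end sequencing. Darwinian fitness relative to wild type came from changes in genotype frequencies; genotypes needed ≥ 100 starting reads, and estimates < 0.5 were set to 0.5.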
As for G6C A20C A40G A42U G58A G63A G67A, the yeast fitness is 0.519.

With G6A U19G U53C, the yeast fitness is not above 0.5.

Consider G6A G39A G41A A65G, for which the yeast fitness is 0.613.

On to G6A U8C C62U G67A, for which the yeast fitness was not above 0.5.

For G6C C27A, the yeast fitness stood at 0.84.

For the variant G6C C27G, the yeast fitness was 0.567.

G6C C27U: the yeast fitness is 0.933.

Turning to G6C C29G C66U, the yeast fitness came out at 0.565.

G6A U13G C62G: the yeast fitness is not above 0.5.

Take G6A U8C G12C C29G C30U A45U C62U A69U: the yeast fitness was 0.823.

As for G6C A20C C66G A70U, the yeast fitness came to 0.577.

On to G6A U13G U28G, for which the yeast fitness amounted to 0.511.

G6A U47C A57C: the yeast fitness was not above 0.5.

Regarding G6C A65G, the yeast fitness was found to be 0.94.

Consider G6C C33U A43G G58A C60U, for which the yeast fitness worked out at 0.554.

Take G6C A14G C49G G50A G58A: the yeast fitness is not above 0.5.

With G6C C11G A15C G25C C27G C30G G38C C61G U64G, the yeast fitness is not above 0.5.

Regarding G6C C55U, the yeast fitness amounted to 0.873.

Consider G6C C11G U35A, for which the yeast fitness is not above 0.5.

Turning to G6C A37U C49U G56A A69U, the yeast fitness is not above 0.5.

With G6A U53A, the yeast fitness was determined as 0.663.

Regarding G6A U53C, the yeast fitness was determined as 0.82.

Take G6C C30G A36C G58A: the yeast fitness is not above 0.5.

Take G6C A15U G23C C31G G41C G48C: the yeast fitness worked out at 0.574.

As to G6C A15U G23C C31G G41C G48C G67C, the yeast fitness is not above 0.5.

For G6C C11G G41A A42C G50C A70G, the yeast fitness was not above 0.5.

Turning to G6C A43U G50A A70U, the yeast fitness is not above 0.5.

Consider G6A U35G C55A, for which the yeast fitness was found to be 0.643.

Take G6C C49U U53A C66U A70U: the yeast fitness is not above 0.5.

Take G6A U32C: the yeast fitness is 0.839.

In the case of G6C C22A G41A G44A C46A G52A C66U, the yeast fitness is not above 0.5.

Turning to G6A G50A G56U G58A, the yeast fitness is not above 0.5.

As to G6A U8A G52A G56C, the yeast fitness is not above 0.5.

As to G6C C24U G38C A40G A65G, the yeast fitness is not above 0.5.

For G6C A42G U53C C62U, the yeast fitness is not above 0.5.

For G6A U13A A14G U32C A42U, the yeast fitness is not above 0.5.

For the variant G6A U8C C34G, the yeast fitness was not above 0.5.

G6C A45C C46G C55U: the yeast fitness is not above 0.5.

Regarding G6C A37U U53C A69U, the yeast fitness is not above 0.5.

As to G6A U32A A45U A69C, the yeast fitness was 0.565.

Take G6A U8G A42U C61G: the yeast fitness is not above 0.5.

For G6A U13A U16A C24G C33G C62G, the yeast fitness was not above 0.5.

Turning to G6C C30A, the yeast fitness is 0.763.

For the variant G6C C30U, the yeast fitness came to 0.784.

For G6C C33G A40U C46U C49G A65G, the yeast fitness amounted to 0.624.

For the variant G6C A37G G68C, the yeast fitness was determined as 0.536.

In the case of G6A G44A C46A G52A, the yeast fitness worked out at 0.629.

With G6C A43G C49U C60A C62A, the yeast fitness worked out at 0.691.

In the case of G6A U59G, the yeast fitness was determined as 0.912.

Regarding G6A U59A, the yeast fitness was determined as 0.715.

As to G6A U59C, the yeast fitness was determined as 0.893.

On to G6C C34G A45U G68C, for which the yeast fitness was not above 0.5.

In the case of G6A U16G A37C A57C C60A, the yeast fitness is not above 0.5.

Take G6A U26A G48C: the yeast fitness was 0.557.

For G6A G44C, the yeast fitness was determined as 0.799.

G6A G56A G67U: the yeast fitness was not above 0.5.

Regarding G6C C29G, the yeast fitness amounted to 0.723.

With G6C A15U G23A C29U A43G, the yeast fitness was not above 0.5.

Regarding G6C C22A U28A G51U U53G, the yeast fitness was not above 0.5.

As to G6A U13C G23A A65C, the yeast fitness was not above 0.5.

On to G6A U13A A37C, for which the yeast fitness is not above 0.5.

For G6C A40U G56A, the yeast fitness is not above 0.5.

In the case of G6A G39A G52C C55G, the yeast fitness is not above 0.5.

Turning to G6C C55U A70G, the yeast fitness amounted to 0.7.

For G6C C30U C61G, the yeast fitness was not above 0.5.

Consider G6A U8C G17A G25A C55A, for which the yeast fitness is not above 0.5.

As for G6A U19A A20G G23A, the yeast fitness was not above 0.5.

Take G6C C31U U35A C46G G48A C49U: the yeast fitness is not above 0.5.

On to G6A U8C G18C, for which the yeast fitness was not above 0.5.

On to G6C C22A C34A A70C, for which the yeast fitness was found to be 0.525.

For the variant G6A U32G U35G, the yeast fitness was not above 0.5.

For G6C C24G A57U, the yeast fitness was not above 0.5.

With G6A U16C C34G G51A, the yeast fitness was not above 0.5.

In the case of G6C C11U, the yeast fitness is 0.872.

With G6C C11A, the yeast fitness was 0.659.

In the case of G6C C11G A15G C66A, the yeast fitness is not above 0.5.

In the case of G6C C31A G68C, the yeast fitness is 0.502.

As to G6A U13A A14G A42U, the yeast fitness was not above 0.5.

With G6A U32C A37G C55A A65U G68C, the yeast fitness was not above 0.5.

Take G6C A14U A36G A40G C46A C62U: the yeast fitness is not above 0.5.

For the variant G6C A15G C22A C29G A37C, the yeast fitness was not above 0.5.

With G6A U8C U19A C30A A45U G58C A69U, the yeast fitness is not above 0.5.

Turning to G6A U26C A69U, the yeast fitness turned out to be 0.664.

With G6C A15G U54G C55U, the yeast fitness is not above 0.5.
